ChEMBL document CHEMBL4402562, “Discovery of Novel Peptidomimetic Boronate ClpP Inhibitors with Noncanonical Enzyme Mechanism as Potent Virulence Blockers in Vitro and in Vivo” (J Med Chem, 2020)
Values after ≈ are worked out from the molar mass of the structure shown. Active and inactive are the calls of the source. No cut-off for these calls is given here.

Tests used:
Staphylococcus aureus [1] = assay: Inhibition of virulence-related genes expression in methicillin-resistant Staphylococcus aureus ATCC 33591 assessed as reduction in hla expression at 4 to 16 uM by qPCR analysis relative to control; type: functional, organism-based
Outline: (§1)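 Total RNA from 2×10⁸ CFU treated MRSA by liquid-nitrogen freeze-thaw and TRIzol; qPCR relative to gyrB endogenous control; three experiments, triplicate wells.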

Staphylococcus aureus [2] = assay: (§2) Antivirulence activity against methicillin-resistant Staphylococcus aureus ATCC 33591 infected in BALB/c mouse model of skin abscess assessed as reduction in interstitium thickening at 1.5 to 3 mg/kg injected into shaved area of skin once daily for 4 days measured after 12 hrs post last dose by hematoxylin and eosin staining based optical microscopy; type: functional, organism-based
Outline: (§3)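 Same MRSA ATCC 33591 skin-abscess model in female BALB/c mice (n=5/group), 40 µL compound at 1.5 or 3 mg/kg injected into the infected shaved skin once daily for 4 days. On day 4 infected skin and heart, liver, spleen, lung, kidney fixed in 4% paraformaldehyde, embedded, sectioned, H&E stained and examined by microscopy; PBS-treated uninfected and vehicle controls.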

[3] = target: Coagulation factor X (Homo sapiens) (UniProt P00742); assay: Inhibition of human F10a up to 100 uM pre-incubated for 10 mins before Pefachrome Fxa addition and measured after […] based assay
Staphylococcus aureus [4] = assay: Inhibition of virulence-related genes expression in methicillin-resistant Staphylococcus aureus ATCC 33591 assessed as reduction in psm expression at 4 to 16 uM by qPCR analysis relative to control; type: functional, organism-based; outline: as §1
Staphylococcus aureus [5] = assay: Growth inhibition of methicillin-resistant Staphylococcus aureus ATCC 33591 incubated for 18 hrs by broth microdilution method; type: functional; settings: ATCC 33591, 18 h
Outline: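 MRSA ATCC 33591 at ~5×10⁵ CFU/mL in MHB with graded compound concentrations vs DMSO; OD600 growth curves over 18 h; three experiments, triplicate wells. MIC by CLSI broth microdilution in CAMHB, 0.5-256 µg/mL, 18 h at 37 °C, lowest concentration with no visible growth.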

[6] = target: T1, ATP-dependent Clp protease proteolytic subunit (Staphylococcus aureus (strain NCTC 8325)) (UniProt Q2G036); assay: Inhibition of N-terminal His6-sumo-tagged full length Staphylococcus aureus ClpP expressed in Escherichia coli […] assessed as enzyme activity recovery level at 20-fold molar excess pre-incubated for 10 mins before Suc-LY-AMC addition and measured after 1 hr followed by dialysis up to 72 hrs by fluorescence based assay relative to control; parameters: scale not given: the % may be the effect or the level left
T1 sequence (whole entry): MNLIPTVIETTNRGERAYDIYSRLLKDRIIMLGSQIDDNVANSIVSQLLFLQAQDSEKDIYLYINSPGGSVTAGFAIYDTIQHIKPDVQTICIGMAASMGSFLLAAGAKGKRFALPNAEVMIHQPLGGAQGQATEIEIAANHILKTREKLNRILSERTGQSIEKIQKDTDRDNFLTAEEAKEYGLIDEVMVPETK
Outline: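 ClpP (1 μM, 100 mM Hepes pH 7.0, 100 mM NaCl) incubated 1 h at RT with 20-fold molar excess inhibitor or DMSO. Dialyzed at 4 °C, buffer changed after 6 h and then every 24 h. Aliquots assayed for peptidase activity with Suc-LY-AMC. Thrice, single sample.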

[7] = Toxicity in BALB/c mouse model of skin abscess infected with methicillin-resistant Staphylococcus aureus ATCC 33591 assessed as increase in direct bilirubin levels at 1.5 to 3 mg/kg injected into shaved area of skin once daily for 4 days measured on day 14; type: organism-based; settings: in vivo, other, 96 h
Outline: (§4)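 Infected BALB/c mice (n=5/group) dosed 1.5 or 3 mg/kg into the infected skin once daily for 4 days; blood collected on day 4 and day 14, centrifuged 3,500 rpm 15 min, serum biochemistry analysed.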

[8] = Toxicity in BALB/c mouse model of skin abscess infected with methicillin-resistant Staphylococcus aureus ATCC 33591 assessed as increase in direct bilirubin levels at 1.5 to 3 mg/kg injected into shaved area of skin once daily for 4 days; type: organism-based; settings: in vivo, other, 96 h; outline: as §4
[9] = target: T1, ATP-dependent Clp protease proteolytic subunit (Staphylococcus aureus (strain NCTC 8325)); assay: Inhibition of N-terminal His6-sumo-tagged full length Staphylococcus aureus ClpP expressed in Escherichia coli […] (DE3) assessed as Kinact/Ki ratio […] and measured after 1 hr by fluorescence based assay
[10] = Inhibition of Staphylococcus aureus ClpXP expressed in Escherichia coli […] using FITC-casein substrate in presence of ATP-regenerating system incubated for 50 mins by fluorescence based assay
Outline: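 3.6 μM SaClpP with 3 μM SaClpX in 25 mM Hepes pH 7.5, 20 mM MgCl2, 30 mM KCl, 0.03% Tween 20, 10% glycerol, 2 mM DTT. ATP regeneration: 4 mM ATP, 20 U/mL creatine kinase, 16 mM creatine phosphate. FITC-casein 0.048 mg/mL, 494/521 nm for 50 min; slope 300–1200 s vs DMSO. Thrice, triplicate wells.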

Staphylococcus aureus [11] = assay: as §2, with “kidney histopathological changes” for “interstitium thickening”; type: functional, organism-based; outline: as §3
[12] = Toxicity in BALB/c mouse model of skin abscess infected with methicillin-resistant Staphylococcus aureus ATCC 33591 assessed as effect on alanine transaminase levels at 1.5 to 3 mg/kg injected into shaved area of skin once daily for 4 days; type: organism-based; settings: in vivo, other, 96 h; outline: as §4
[13] = Toxicity in BALB/c mouse model of skin abscess infected with methicillin-resistant Staphylococcus aureus ATCC 33591 assessed as effect on blood urea nitrogen levels at 1.5 to 3 mg/kg injected into shaved area of skin once daily for 4 days; type: organism-based; settings: in vivo, other, 96 h; outline: as §4
Staphylococcus aureus [14] = assay: as §2, with “preservation of skin integrity” for “reduction in interstitium thickening”; type: functional, organism-based; outline: as §3
Staphylococcus aureus [15] = assay: as §2, with “heart histopathological changes” for “interstitium thickening”; type: functional, organism-based; outline: as §3
[16] = Toxicity in BALB/c mouse model of skin abscess infected with methicillin-resistant Staphylococcus aureus ATCC 33591 assessed as effect on LDH levels at 1.5 to 3 mg/kg injected into shaved area of skin once daily for 4 days; type: organism-based; settings: in vivo, other, 96 h; outline: as §4
[17] = Cytotoxicity in human HeLa cells assessed as reduction in cell viability incubated for 24 hrs by MTT assay; type: cell-based
Outline: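 MTT assay. HeLa (3×10^3 cells) or HepG2 (4×10^3 cells) seeded in DMEM and grown 24 h, then given compound for a further 24 h. Absorbance read at 570 nm against DMSO wells. GI50 from dose-response fit; three experiments, triplicate wells.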

[18] = Toxicity in BALB/c mouse model of skin abscess infected with methicillin-resistant Staphylococcus aureus ATCC 33591 assessed as effect on alkaline phosphatase levels at 1.5 to 3 mg/kg injected into shaved area of skin once daily for 4 days; type: organism-based; settings: in vivo, other, 96 h; outline: as §4

Chain of Coagulation factor X (Homo sapiens) (P00742 41-179 limits assumed): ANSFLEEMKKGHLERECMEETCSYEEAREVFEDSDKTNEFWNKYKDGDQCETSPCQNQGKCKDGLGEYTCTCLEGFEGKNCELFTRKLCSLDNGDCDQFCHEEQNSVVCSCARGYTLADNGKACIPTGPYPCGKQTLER
Chain of Coagulation factor X (Homo sapiens) (P00742 235-488 limits assumed): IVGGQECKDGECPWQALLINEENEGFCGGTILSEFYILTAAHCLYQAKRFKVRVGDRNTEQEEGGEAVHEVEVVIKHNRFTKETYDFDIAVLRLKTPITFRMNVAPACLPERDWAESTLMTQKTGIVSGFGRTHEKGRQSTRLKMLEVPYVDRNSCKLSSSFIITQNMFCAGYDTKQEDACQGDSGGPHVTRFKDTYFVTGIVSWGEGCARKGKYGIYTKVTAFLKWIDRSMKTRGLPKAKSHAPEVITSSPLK

## CC(C)C[C@H](NC(=O)[C@H](Cc1c[nH]c2ccccc12)NC(=O)c1cc(Cl)ccc1Cl)B(O)O
Staphylococcus aureus [1]
  inhibition: Active
Staphylococcus aureus [2]
  Activity: Active
[3]
  inhibition: inactive
Staphylococcus aureus [4]
  inhibition: Active
Staphylococcus aureus [5]
  MIC: 64 to 128 µg/mL (≈ 131 to 261 µM)
[6]
  Activity: 100%
[7]
  Activity: Non-Toxic
[8]
  Activity: Toxic
[9]
  Ratio: 16.7 ×10² /s.M
[10]
  IC50: 69.6 µM
Staphylococcus aureus [11]
  Activity: Active
[12]
  Activity: Non-Toxic
[13]
  Activity: Non-Toxic
Staphylococcus aureus [14]
  Activity: Active
Staphylococcus aureus [15]
  Activity: Active
[16]
  Activity: Non-Toxic
[17]
  GI50 at 24 h: 108 µM
[18]
  Activity: Non-Toxic
